Data set [1] in a line: Half life in CD-1 mouse at 1 mg/kg, iv measured up to 24 hrs. It counts as ADME, organism-based. Particulars: in vivo.
Data set [2] in a line: Clast in CD-1 mouse at 1 mg/kg, iv measured up to 24 hrs. It counts as ADME, organism-based. The conditions noted are these: in vivo, read-out: Clast.
Data set [3] is described as follows: AUClast in CD-1 mouse at 10 mg/kg, po measured up to 24 hrs. Particulars: in vivo. Type of data set: ADME, organism-based. Also noted: route oral, dose 10 mg/kg, time <=24.
Data set [4] relates to Mus musculus. The data set can be described thus: Gastroprokinetic activity in CD-1 mouse assessed as stimulation of gastrointestinal motility by measuring fecal number at 1 mg/kg, po measured after 3 hrs (reference value: 9.1 +/-1.1). Type of data set: functional.
Data set [5] relates to Mus musculus. The experiment in a line: Gastroprokinetic activity in CD-1 mouse assessed as stimulation of gastrointestinal motility by measuring fecal number at 100 mg/kg, po measured after 3 hrs (reference value: 9.1 +/-1.1). It counts as functional.
For data set [6], the system named is Mus musculus. The data set can be described thus: Gastroprokinetic activity in CD-1 mouse assessed as stimulation of gastrointestinal motility by measuring fecal number at 10 mg/kg, po measured after 6 hrs (reference value: 20.1 +/-1.4). Type of data set: functional.
Data set [7] can be described thus: Drug concentration in C57BL6 mouse colon at 3 mg/kg, po administered as single dose measured after 6 hrs by LC-MS/MS analysis. It counts as ADME, organism-based. Particulars: read-out: Ct. The essentials:
(§1)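 Single oral dose of 1, 3 or 100 mg/kg in mouse. Plasma (ng/mL) and colon and ileum (ng/g) exposure sampled at 6, 24 and 48 h, and at 72 h for the top dose; mean values reported.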

Data set [8] in a line: Drug concentration in C57BL6 mouse ileum at 3 mg/kg, po administered as single dose measured after 6 to 48 hrs by LC-MS/MS analysis. Type of data set: ADME, organism-based. The conditions noted are these: in vivo, time 6-48 hrs. The essentials:
as §1

Data set [9] relates to Mus musculus. The experiment in a line: Gastroprokinetic activity in CD-1 mouse assessed as stimulation of gastrointestinal motility by measuring total fecal weight at 100 mg/kg, po measured after 6 hrs (reference value: 0.43 +/-0.05 g).
Data set [10] has as its system Mus musculus. The experiment in a line: Gastroprokinetic activity in CD-1 mouse assessed as stimulation of gastrointestinal motility by measuring total fecal weight at 10 mg/kg, po measured after 3 hrs (reference value: 0.21 +/-0.03 g).
Data set [11] concerns Mus musculus. The data set can be described thus: Gastroprokinetic activity in CD-1 mouse assessed as stimulation of gastrointestinal motility by measuring fecal number at 10 mg/kg, po measured after 1 hrs (reference value: 3 +/-0.8). Type of data set: functional.
In data set [12] the test system is Mus musculus. The experiment in a line: Gastroprokinetic activity in CD-1 mouse assessed as stimulation of gastrointestinal motility by measuring total fecal weight at 100 mg/kg, po measured after 3 hrs (reference value: 0.21 +/-0.03 g). It counts as functional.
The test system of data set [13] is Mus musculus. The experiment in a line: Gastroprokinetic activity in CD-1 mouse assessed as stimulation of gastrointestinal motility by measuring fecal number at 100 mg/kg, po measured after 6 hrs (reference value: 20.1 +/-1.4). Type of data set: functional.
Data set [14] can be described thus: Drug concentration in C57BL6 mouse ileum at 1 mg/kg, po administered as single dose measured after 6 to 48 hrs by LC-MS/MS analysis. The conditions noted are these: in vivo, time 6-48 hrs. Type of data set: ADME, organism-based. The method in brief:
as §1

The nature of data set [15]: Drug concentration in C57BL6 mouse ileum at 100 mg/kg, po administered as single dose measured after 6 hrs by LC-MS/MS analysis. Type of data set: ADME, organism-based. Particulars: read-out: Ct. The essentials: as §1
Data set [16] in a line: Drug concentration in C57BL6 mouse colon at 100 mg/kg, po administered as single dose measured after 6 hrs by LC-MS/MS analysis. It counts as ADME, organism-based. Particulars: read-out: Ct. The method in brief:
as §1

Data set [17] in a line: Drug concentration in C57BL6 mouse ileum at 100 mg/kg, po administered as single dose measured after 24 hrs by LC-MS/MS analysis. Type of data set: ADME, organism-based. The conditions noted are these: read-out: Ct. The essentials:
as §1

The subject of data set [18] is Mus musculus. The experiment in a line: Gastroprokinetic activity in CD-1 mouse assessed as stimulation of gastrointestinal motility by measuring total fecal weight at 10 mg/kg, po measured after 1 hrs (reference value: 0.08 +/-0.02 g). It counts as functional.
Data set [19] can be described thus: Drug concentration in C57BL6 mouse plasma at 3 mg/kg, po administered as single dose measured after 6 to 48 hrs by LC-MS/MS analysis. Particulars: in vivo, time 6-48 hrs. Type of data set: ADME, organism-based. The method in brief: as §1
Data set [20] in a line: Drug concentration in C57BL6 mouse colon at 1 mg/kg, po administered as single dose measured after 24 to 48 hrs by LC-MS/MS analysis. The conditions noted are these: in vivo, time 24-48 hrs. Type of data set: ADME, organism-based. The method in brief:
as §1

Data set [21] relates to Mus musculus. The experiment in a line: Gastroprokinetic activity in CD-1 mouse assessed as stimulation of gastrointestinal motility by measuring fecal number at 10 mg/kg, po measured after 2 hrs (reference value: 5.3 +/-0.7). It counts as functional.
The test system of data set [22] is Mus musculus. The experiment in a line: Gastroprokinetic activity in CD-1 mouse assessed as stimulation of gastrointestinal motility by measuring fecal number at 10 mg/kg, po measured after 3 hrs (reference value: 9.1 +/-1.1). Type of data set: functional.
The subject of data set [23] is Mus musculus. The experiment in a line: Gastroprokinetic activity in CD-1 mouse assessed as stimulation of gastrointestinal motility by measuring fecal number at 1 mg/kg, po measured after 6 hrs (reference value: 20.1 +/-1.4). Type of data set: functional.
In data set [24] the test system is Mus musculus. The experiment in a line: Gastroprokinetic activity in CD-1 mouse assessed as stimulation of gastrointestinal motility by measuring total fecal weight at 1 mg/kg, po measured after 3 hrs (reference value: 0.21 +/-0.03 g). Type of data set: functional.
Data set [25] can be described thus: Drug concentration in C57BL6 mouse colon at 1 mg/kg, po administered as single dose measured after 6 hrs by LC-MS/MS analysis. Type of data set: ADME, organism-based. Particulars: read-out: Ct. The method in brief: as §1
For data set [26], the system named is Mus musculus. The experiment in a line: Gastroprokinetic activity in CD-1 mouse assessed as stimulation of gastrointestinal motility by measuring total fecal weight at 100 mg/kg, po measured after 2 hrs (reference value: 0.13 +/-0.02 g). Type of data set: functional.
Data set [27] can be described thus: Drug concentration in C57BL6 mouse plasma at 1 mg/kg, po administered as single dose measured after 6 to 48 hrs by LC-MS/MS analysis. It counts as ADME, organism-based. The conditions noted are these: in vivo, time 6-48 hrs. The essentials: as §1
Data set [28] in a line: Drug concentration in C57BL6 mouse colon at 100 mg/kg, po administered as single dose measured after 72 hrs by LC-MS/MS analysis. It counts as ADME, organism-based. The essentials: as §1

A value given as a limit tells only on which side of the number the result lay.

`Clc1cnc(CNc2ccc3cnsc3c2)s1`: the half-life (as a rule, the time needed for the level to fall by half in the phase considered) in data set [1] was 48.6 min. For the same compound, the concentration at 24 h in [2] was found to be 2.99 ng/mL. For the same compound, the exposure AUC(0-t) – broadly, the area under the concentration-time curve up to a stated or last time point – at 24 h in data set [3] is 94.3 ng·h/mL.

For `Clc1cnc(CNc2cc3sncc3cc2Cl)s1`, the Activity was 11.8 in the data set on Mus musculus [4]; 13 in the data set with Mus musculus [5]; 18.5 with Mus musculus [6]; 0.49 g with Mus musculus [9]; 0.23 g with Mus musculus [10]; 3.4 in the data set with Mus musculus [11]. The Activity is 0.41 g in the data set with Mus musculus [12]; 16.3 in the data set on Mus musculus [13]; 0.08 g with Mus musculus [18]; 7.3 in the data set on Mus musculus [21]; 10.3 in the data set with Mus musculus [22]; 24.3 with Mus musculus [23]. The Activity in the data set on Mus musculus [24] worked out at 0.23 g; with Mus musculus [26], 0.31 g. The concentration at 6 h was determined as 143 ng/g in [7], 7380 ng/g in [15], 2620 ng/g in data set [16] and 63.8 ng/g in data set [25]. The Ct in data set [8], in data set [14] and in data set [20] was below 20 ng/mL each time. In data set [17], the concentration at 24 h is 202 ng/g. Besides, the Cp in [19] and in data set [27] was below 20 ng/mL each time. In data set [28], this compound registered a concentration at 72 h below 20 ng/mL.
